The IC50 is the concentration at which inhibition is half-maximal. As a reminder, the AC50 is the midpoint of the concentration-response curve, whichever way the signal moves. High values mean weaker potency, low ones greater potency.

Data on six molecules can be found in ChEMBL document CHEMBL1144159, “Impacts of baicalein analogs with modification of the 6th position of A ring on the activity toward NF-kappaB-, AP-1-, or CREB-mediated transcription” (Bioorg Med Chem Lett, 2008).

Assay [1] has as its system KB. The experiment in a line: Cytotoxicity against multi-drug resistant human KB cells overexpressing mdr1 after 3 days. The class given is functional, cell-based. Particulars: 72 h. The procedure, abridged: (§1)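 KB cells and their multidrug-resistant KB/MDR subline overexpressing mdr1, incubated with compound for 3 days (doubling time about 20–24 h). Growth inhibition is given as IC50, the concentration inhibiting 50% of cell growth. Values are the mean of three independent experiments.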

Assay [2] can be described thus: Effect on transcriptional activity of NF-kappaB transfected in human Hep G2 cells after 1 hr by luciferase reporter gene assay. The class given is cell-based. The settings on record: HepG2, 1 h. The procedure, abridged:
(§2)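 HepG2 lines stably carrying luciferase reporters (NF-κB-luc, AP-1-luc, CRE-luc) were pretreated with a range of compound concentrations for 1 h, then incubated 4 h with or without stimulus: TNFα for NF-κB, TPA for AP-1, forskolin for CREB. Luciferase activity is expressed as % of the drug-free control, with or without stimulus. Amax is the maximal fold activity versus control; AC50 is the concentration giving 50% of maximal activity. Mean ± SD of ≥3 independent experiments.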
In general terms: A reporter such as luciferase makes a cellular process visible.

Assay [3] concerns HepG2. The experiment in a line: Effect on transcriptional activity of NF-kappaB transfected in human Hep G2 cells after 1 hr by luciferase reporter gene assay relative to control. It is filed as cell-based. In short, it runs like this:
as §2

Assay [4] deals with HepG2. The experiment in a line: Effect on transcriptional activity of NF-kappaB transfected in TNF-alpha-stimulated human Hep G2 cells after 4 hrs by luciferase reporter gene assay relative to control. It is filed as cell-based. The procedure, abridged: as §2
Assay [5] concerns the target Transcription factor Jun (Homo sapiens) (UniProt P05412). The experiment in a line: Effect on transcriptional activity of AP1 transfected in human Hep G2 cells after 1 hr by luciferase reporter gene assay relative to control. The class given is cell-based. Particulars: HepG2. The procedure, abridged: as §2
The target is the same in assay [6]. Nature of the assay: Effect on transcriptional activity of AP1 transfected in TPA-stimulated human Hep G2 cells after 4 hrs by luciferase reporter gene assay relative to control. It is filed as cell-based. Particulars: HepG2. In short, it runs like this: as §2
In assay [7] the target is Cyclic AMP-responsive element-binding protein 1 (Homo sapiens) (UniProt P16220). The experiment in a line: Effect on transcriptional activity of CREB transfected in human Hep G2 cells after 1 hr by luciferase reporter gene assay relative to control. It is filed as cell-based. Particulars: HepG2. The procedure, abridged: as §2
Assay [8] shares this target. Nature of the assay: Effect on transcriptional activity of CREB transfected in forskolin-stimulated human Hep G2 cells after 4 hrs by luciferase reporter gene assay relative to control. The class given is cell-based. Particulars: HepG2. In short, it runs like this:
as §2

Assay [9] can be described thus: Effect on transcriptional activity of NF-kappaB transfected in TNF-alpha-stimulated human Hep G2 cells after 4 hrs by luciferase reporter gene assay. Particulars: HepG2, 4 h. It is filed as cell-based. The procedure, abridged: as §2
The test system of assay [10] is KB. Nature of the assay: Cytotoxicity against human KB cells after 3 days. The class given is functional, cell-based. The settings on record: 72 h. In short, it runs like this: as §1

Transcription factor Jun (Homo sapiens), sequence (P05412 whole entry): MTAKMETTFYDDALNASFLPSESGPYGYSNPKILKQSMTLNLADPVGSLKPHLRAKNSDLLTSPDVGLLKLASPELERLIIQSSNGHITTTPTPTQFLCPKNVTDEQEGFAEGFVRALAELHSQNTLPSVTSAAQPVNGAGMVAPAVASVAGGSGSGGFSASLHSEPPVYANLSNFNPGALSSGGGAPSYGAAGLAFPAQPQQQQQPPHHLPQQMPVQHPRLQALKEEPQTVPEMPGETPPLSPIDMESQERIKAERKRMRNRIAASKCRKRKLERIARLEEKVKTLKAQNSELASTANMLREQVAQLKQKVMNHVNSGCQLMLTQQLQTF
Cyclic AMP-responsive element-binding protein 1 (Homo sapiens), sequence (P16220 whole entry): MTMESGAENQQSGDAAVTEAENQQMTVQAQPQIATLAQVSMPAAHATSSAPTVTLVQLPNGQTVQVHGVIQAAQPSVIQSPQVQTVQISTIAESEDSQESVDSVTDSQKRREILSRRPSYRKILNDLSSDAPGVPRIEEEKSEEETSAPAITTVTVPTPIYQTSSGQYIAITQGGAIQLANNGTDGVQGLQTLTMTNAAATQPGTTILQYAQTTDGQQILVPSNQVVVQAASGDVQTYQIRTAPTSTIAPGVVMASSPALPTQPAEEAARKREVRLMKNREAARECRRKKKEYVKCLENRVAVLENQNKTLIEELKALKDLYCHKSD

`O=c1cc(-c2ccccc2)oc2cc(O)c(OCc3ccccc3)c(O)c12` had a half-inhibitory concentration (IC50) with KB [1] of 3.2 µM. In assay [2], this molecule came in with a half-maximal activity concentration (AC50) of 0.5 µM. Besides, the fold change (FC) was determined as 2.08 in the assay with HepG2 [3]; 1.47 with HepG2 [4]; 1.36 in [5]; 0.85 in [6]; 1.31 in assay [7]; 7.69 in [8].

On to `CC(=O)Oc1c(O)cc2oc(-c3ccccc3)cc(=O)c2c1O`, for which, in the assay on KB [1], the concentration for half-maximal inhibition (IC50) was found to be 61.6 µM. Besides, the half-maximal activity concentration (AC50) in [2] and in assay [9] was 2.2 µM throughout. Moreover, the fold change (FC) in the assay on HepG2 [3] came out at 6.62; in the assay on HepG2 [4], 3.47; in [5] it was 1.44; in [6], 1.18; in assay [7], 2.04; in assay [8], 5.21.

As to `COc1c(O)cc2oc(-c3ccccc3)cc(=O)c2c1O` [OROXYLIN A], the IC50 turned out to be 31.1 µM in the assay with KB [10] and 16.1 µM in the assay with KB [1]. Further, the AC50 in [2] was 4.8 µM; in [9], 5 µM. In addition, the fold change (FC) with HepG2 [3] is 4.12; with HepG2 [4], 2.5; in [5] it was 1.41; in assay [6], 1.27; in assay [7], 1.28; in assay [8], 2.61.

`CCOc1c(O)cc2oc(-c3ccccc3)cc(=O)c2c1O` showed an IC50 in the assay with KB [1] of 17.5 µM. Besides, the activity in assay [2] was half-maximal at 0.7 µM (AC50). Besides, the fold change (FC) was determined as 2.92 with HepG2 [3]; 1.27 with HepG2 [4]; 1.35 in [5]; 1.21 in assay [6]; 1.81 in assay [7]; 14.5 in assay [8].

For `O=c1cc(-c2ccccc2)oc2cc(O)c(O)c(O)c12` [BAICALEIN], 87.1 µM corresponded to half-maximal inhibition in the assay on KB [1] (IC50). The AC50 is 8.3 µM in assay [2] and 8.6 µM in [9]. For the same molecule, the fold change (FC) in the assay on HepG2 [3] was determined as 4.92; in the assay with HepG2 [4], 3.35; in assay [5], 1.44; in [6], 1.26; in [7], 1.35; in assay [8], 2.2.

Take `CCCOc1c(O)cc2oc(-c3ccccc3)cc(=O)c2c1O`: the IC50 in the assay with KB [1] was greater than 100 µM. In addition, the fold change (FC) came to 1.81 with HepG2 [3]; 1.36 in the assay on HepG2 [4]; 1.43 in [5]; 1.05 in assay [6]; 1.59 in [7]; 7.35 in assay [8].
